≈ marks a conversion by molar mass, not a printed value. Calls of active or inactive are those of the source. The calls are words filed in the database; no cut-off is given here.

For data set [1], the system named is Staphylococcus aureus. In words: Antibacterial activity against methicillin-resistant Staphylococcus aureus isolate EMRSA-15 after 24 hrs by MTT dye based broth microdilution method. The data set is classed as functional.
The next data set deals with Prostatic carcinoma cell. In words: Cytotoxicity against human prostate cancer cells at 3 to 30 ug/ml after 48 hrs by SRB assay. The data set is classed as cell-based. In a few lines:
(§1)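 Cells plated in 96-well format with test samples at 30, 10 and 3 μg/mL for 48 h. Adherent cells fixed in 50% (wt/vol) trichloroacetic acid, stained 60 min with 0.4% sulforhodamine B in 1% acetic acid, bound dye dissolved in 10 mM Tris base, absorbance read at 510 nm.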

The test system of data set [2] is Staphylococcus aureus. In words: Antibacterial activity against methicillin-resistant Staphylococcus aureus SA1199B after 24 hrs by MTT dye based broth microdilution method. The data set is classed as functional.
Data set [3] can be described thus: Cytotoxicity against human hepatic cancer cells at 3 to 30 ug/ml after 48 hrs by SRB assay. The data set is classed as cell-based. The method, boiled down: as §1
For data set [4], the system named is Staphylococcus aureus. The data set is described as follows: Antibacterial activity against methicillin-resistant Staphylococcus aureus RN4220 after 24 hrs by MTT dye based broth microdilution method. The data set is classed as functional.
For data set [5], the system named is Staphylococcus aureus. In words: Antibacterial activity against […] after 24 hrs by MTT dye based broth microdilution method. Type of data set: functional. The settings on record: ATCC 25923, 24 h.
In data set [6] the test system is Staphylococcus aureus. In words: Antibacterial activity against methicillin-resistant Staphylococcus aureus isolate XU2120 after 24 hrs by MTT dye based broth microdilution method. Type of data set: functional. The settings on record: isolate XU2120, 24 h.

For `CCC(C)CC(C)CCCCC[C@@H]1CC(=O)N[C@@H](CC(C)C)C(=O)N[C@@H](CC(C)C)C(=O)N[C@@H](CC(C)C)C(=O)N[C@@H](CCC(=O)O)C(=O)O1` (some centres undefined), the MIC result in the data set on Staphylococcus aureus [1] and in the data set with Staphylococcus aureus [4] was “inactive” throughout. The Activity result (in the data set with Prostatic carcinoma cell; in data set [3]) was “Non-Toxic” in each case. Besides, the MIC against Staphylococcus aureus [2] came out at 32 µg/mL (≈ 45.1 µM); in the data set on Staphylococcus aureus [5], 16 µg/mL (≈ 22.6 µM); with Staphylococcus aureus [6], 16 µg/mL (≈ 22.6 µM).

As to `CCC(C)CCCCCCC[C@@H]1CC(=O)N[C@@H](CC(C)C)C(=O)N[C@@H](CC(C)C)C(=O)N[C@@H](CC(C)C)C(=O)N[C@@H](CCC(=O)O)C(=O)O1` (some centres undefined), the MIC result with Staphylococcus aureus [1] was “inactive”. Also, the Activity entry (in the data set with Prostatic carcinoma cell; in data set [3]) was “Non-Toxic” throughout. Besides, the minimal inhibitory concentration (MIC) against Staphylococcus aureus [2] is 8 µg/mL (≈ 11.5 µM); in the data set with Staphylococcus aureus [4] (RN4220, 24 h), 32 µg/mL (≈ 46 µM); against Staphylococcus aureus [5], 8 µg/mL (≈ 11.5 µM); in the data set with Staphylococcus aureus [6], 16 µg/mL (≈ 23 µM).

For `CCn1cc(C(=O)O)c(=O)c2cc(F)c(N3CCNCC3)cc21` [NORFLOXACIN], the MIC in the data set with Staphylococcus aureus [1] (isolate EMRSA-15, 24 h) was found to be 4 µg/mL (≈ 12.5 µM); against Staphylococcus aureus [2], 64 µg/mL (≈ 200 µM); against Staphylococcus aureus [4] (RN4220, 24 h), 2 µg/mL (≈ 6.26 µM); against Staphylococcus aureus [5] it was 16 µg/mL (≈ 50.1 µM); with Staphylococcus aureus [6], 16 µg/mL (≈ 50.1 µM).

These data come from ChEMBL document CHEMBL4130543, “Bacilotetrins A and B, Anti-Staphylococcal Cyclic-Lipotetrapeptides from a Marine-Derived Bacillus subtilis” (J Nat Prod, 2017).
